Laboratory results from ChEMBL document CHEMBL4152343, “Design, Synthesis, and Pharmacological Evaluation of Second-Generation Tetrahydroisoquinoline-Based CXCR4 Antagonists with Favorable ADME Properties” (J Med Chem, 2018).

Tests used:
[1] = biological target: T1, C-X-C chemokine receptor type 4 (Homo sapiens, UniProt P61073); test: Antagonist activity at CXCR4 in human CCRF-CEM cells assessed as inhibition of SDF-1alpha-induced calcium release preincubated for 25 mins followed by SDF-1alpha stimulation and measured for 90 secs by calcium flux assay; assay type: functional, cell-based
T1 sequence (P61073 whole entry): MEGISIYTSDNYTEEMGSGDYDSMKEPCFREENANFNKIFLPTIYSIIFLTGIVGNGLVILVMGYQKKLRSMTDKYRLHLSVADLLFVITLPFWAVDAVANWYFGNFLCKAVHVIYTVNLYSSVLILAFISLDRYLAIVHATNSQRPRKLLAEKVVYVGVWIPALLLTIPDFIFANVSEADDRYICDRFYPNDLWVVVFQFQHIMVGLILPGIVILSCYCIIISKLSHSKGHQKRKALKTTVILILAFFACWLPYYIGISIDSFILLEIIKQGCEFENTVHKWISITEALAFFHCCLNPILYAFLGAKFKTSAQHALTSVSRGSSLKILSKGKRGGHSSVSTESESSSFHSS

[2] = biological target: Cytochrome P450 2D6 (Homo sapiens, UniProt P10635); test: Inhibition of recombinant human CYP2D6 expressed in insect cells microsomes using AMMC as substrate preincubated for 30 mins followed by NADP addition and measured after 45 mins by fluorescence analysis; assay type: ADME
Cytochrome P450 2D6, sequence (P10635 whole entry): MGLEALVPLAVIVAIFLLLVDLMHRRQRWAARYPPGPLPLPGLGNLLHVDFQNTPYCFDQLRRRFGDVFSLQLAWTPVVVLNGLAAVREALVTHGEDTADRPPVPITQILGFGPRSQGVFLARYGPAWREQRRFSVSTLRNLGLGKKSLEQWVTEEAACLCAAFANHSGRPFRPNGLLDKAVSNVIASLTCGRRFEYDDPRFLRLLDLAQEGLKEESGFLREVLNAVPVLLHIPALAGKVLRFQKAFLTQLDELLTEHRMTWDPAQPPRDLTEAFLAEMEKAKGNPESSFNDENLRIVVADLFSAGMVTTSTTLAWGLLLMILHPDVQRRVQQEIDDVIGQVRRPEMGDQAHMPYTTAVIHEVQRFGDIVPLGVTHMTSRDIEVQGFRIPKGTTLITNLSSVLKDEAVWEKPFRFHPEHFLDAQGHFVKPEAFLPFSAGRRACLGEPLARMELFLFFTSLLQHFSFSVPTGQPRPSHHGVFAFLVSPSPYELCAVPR

[3] = biological target: Muscarinic acetylcholine receptor; test: Antagonist activity at mAChR in human CCRF-CEM cells assessed as inhibition of acetylcholine-induced calcium release preincubated for 25 mins followed by acetylcholine stimulation and measured for 90 secs by calcium flux assay; assay type: functional, cell-based
In short: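 Endogenous muscarinic receptors in CCRF-CEM cells (HBSS/HEPES/BSA buffer, 40,000 cells/well, dye-loaded 30 min at 37°C). Calcium flux recorded 90 s by FDSS. IC50 by 4-parameter logistic fit against an internal control compound; duplicate wells, single experiment.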

[4] = Metabolic stability in human liver microsomes assessed as parent compound remaining after 10 mins by LC-MS/MS analysis; assay type: ADME, microsome; conditions: read-out: Stability
In short: (§1)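 Compound depletion measured by LC/MS/MS after 10 min at 37 °C in liver microsome preparations (CYP450 and other NADP-dependent enzymes). Values are % of compound remaining; duplicates in a single experiment.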

[5] = Metabolic stability in mouse liver microsomes assessed as parent compound remaining after 10 mins by LC-MS/MS analysis; assay type: ADME, microsome; conditions: read-out: Stability; in short: as §1
[6] = biological target: Cytochrome P450 3A4 (Homo sapiens, UniProt P08684); test: Inhibition of human CYP3A4; assay type: ADME
Cytochrome P450 3A4, sequence (P08684 whole entry): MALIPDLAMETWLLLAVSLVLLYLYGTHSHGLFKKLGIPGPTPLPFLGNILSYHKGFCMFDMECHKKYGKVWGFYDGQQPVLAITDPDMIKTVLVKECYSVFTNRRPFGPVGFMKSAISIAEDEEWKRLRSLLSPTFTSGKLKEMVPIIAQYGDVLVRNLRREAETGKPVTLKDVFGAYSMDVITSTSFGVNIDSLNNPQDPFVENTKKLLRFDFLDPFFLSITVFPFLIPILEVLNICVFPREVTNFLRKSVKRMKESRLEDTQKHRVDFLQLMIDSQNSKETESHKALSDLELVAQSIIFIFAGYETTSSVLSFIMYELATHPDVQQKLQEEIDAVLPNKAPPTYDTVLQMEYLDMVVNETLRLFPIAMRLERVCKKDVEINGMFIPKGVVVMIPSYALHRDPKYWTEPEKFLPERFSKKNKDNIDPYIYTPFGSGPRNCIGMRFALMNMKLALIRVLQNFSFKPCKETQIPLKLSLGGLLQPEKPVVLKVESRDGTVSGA

[7] = biological target: Voltage-gated inwardly rectifying potassium channel KCNH2 (Homo sapiens, UniProt Q12809); test: Displacement of [3H]astemizole from human ERG expressed in HEK cell membranes
Voltage-gated inwardly rectifying potassium channel KCNH2, sequence (Q12809 whole entry): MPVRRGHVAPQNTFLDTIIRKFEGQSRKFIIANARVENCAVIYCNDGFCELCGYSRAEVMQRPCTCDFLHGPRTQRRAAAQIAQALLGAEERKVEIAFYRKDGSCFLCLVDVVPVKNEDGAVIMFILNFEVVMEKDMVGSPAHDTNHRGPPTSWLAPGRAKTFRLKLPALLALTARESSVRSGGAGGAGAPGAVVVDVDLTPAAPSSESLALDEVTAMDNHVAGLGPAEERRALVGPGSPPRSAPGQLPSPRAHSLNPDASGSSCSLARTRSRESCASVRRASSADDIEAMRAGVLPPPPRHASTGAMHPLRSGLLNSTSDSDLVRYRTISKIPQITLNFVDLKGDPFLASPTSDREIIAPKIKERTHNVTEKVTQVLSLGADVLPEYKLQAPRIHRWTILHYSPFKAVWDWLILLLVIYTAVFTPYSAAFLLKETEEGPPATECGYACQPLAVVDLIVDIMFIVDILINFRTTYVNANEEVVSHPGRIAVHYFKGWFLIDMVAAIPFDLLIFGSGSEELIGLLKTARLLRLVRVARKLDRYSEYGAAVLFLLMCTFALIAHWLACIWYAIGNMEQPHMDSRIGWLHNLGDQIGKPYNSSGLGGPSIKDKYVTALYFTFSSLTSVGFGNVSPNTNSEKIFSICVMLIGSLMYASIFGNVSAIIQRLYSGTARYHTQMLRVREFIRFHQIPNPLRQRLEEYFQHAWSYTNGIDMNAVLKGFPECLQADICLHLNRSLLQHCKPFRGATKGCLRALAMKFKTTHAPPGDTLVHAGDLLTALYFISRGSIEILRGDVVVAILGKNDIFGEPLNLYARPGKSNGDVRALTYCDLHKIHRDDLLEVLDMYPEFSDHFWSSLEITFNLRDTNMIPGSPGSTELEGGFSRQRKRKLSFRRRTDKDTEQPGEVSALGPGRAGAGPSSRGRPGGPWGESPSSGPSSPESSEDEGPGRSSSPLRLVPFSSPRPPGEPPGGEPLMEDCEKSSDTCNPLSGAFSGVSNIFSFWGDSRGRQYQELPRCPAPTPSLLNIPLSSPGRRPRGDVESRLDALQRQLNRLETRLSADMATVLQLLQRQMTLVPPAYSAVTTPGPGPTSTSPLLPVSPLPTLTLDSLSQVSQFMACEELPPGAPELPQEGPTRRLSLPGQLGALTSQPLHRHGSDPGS
In short: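 Binding assay measuring [3H]astemizole displacement in HEK membranes overexpressing hKv11.1.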

[8] = biological target: T1, C-X-C chemokine receptor type 4; test: Agonist activity at CXCR4 in human CCRF-CEM cells assessed as induction of calcium release incubated for 25 mins by calcium flux assay; assay type: functional, cell-based
In short: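 CCRF-CEM T lymphoblasts (endogenous CXCR4) in HBSS/20 mM HEPES/0.1% fatty-acid-free BSA, 40,000 cells/well, dye-loaded 30 min at 37°C, then 15 min at room temperature. Compounds added at final 25,000–0.423 nM (0.5% DMSO) and calcium flux read by FDSS for 90 s.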

[9] = biological target: Voltage-gated L-type calcium channel (Homo sapiens, UniProt Q13936+Q13698+Q01668+O60840); test: Antagonist activity at L-type calcium channel (unknown origin); assay type: protein assay
[10] = species: Homo sapiens; test: Selectivity index, ratio of IC50 for antagonist activity at mAChR in human CCRF-CEM cells to IC50 for antagonist activity at CXCR4 in human CCRF-CEM cells; assay type: cell-based
[11] = Permeability of compound at pH 7.4 by PAMPA; assay type: ADME; conditions: read-out: permeability
In short: (§2)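 Compound from 10 mM DMSO stock diluted 1:100 to 100 µM (1% DMSO) in pH 7.4 or pH 5.5 donor buffer, then filtered. Lipid-coated filter membrane with pH 7.4 acceptor buffer; incubated 4 h at room temperature. UV plate reading gives Pc. Duplicates in two independent experiments unless noted.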

[12] = Permeability of compound at pH 5.5 by PAMPA; assay type: ADME; conditions: read-out: permeability; in short: as §2

SMILES | IC50 [1] | IC50 [2] | IC50 [3] | remaining at 10 min [4] | remaining at 10 min [5] | IC50 [6] | EC50 [8] | Papp [11] | Papp [12] | IC50 [7] | IC50 [9] | Ratio IC50 [10]
CN(C[C@H]1Cc2c(cccc2N2CCNCC2)CN1)[C@H]1CCCc2cccnc21 | 0.00608 µM | > 20 µM | 7.18 µM | 99.7% | 19.9% | > 20 µM | > 30 µM |  |  | 20.3 µM | > 80 µM | 
CN(C[C@H]1Cc2c(cccc2N2CCN3CCC[C@@H]3C2)CN1)[C@H]1CCCc2cccnc21 | 0.00359 µM | > 20 µM | 26.1 µM | 52.2% | 36.7% | > 20 µM | > 30 µM | 74 ×10⁻⁶ cm/s |  |  |  | > 5000
CC(C)N1CCN(c2cccc3c2C[C@H](CN(C)[C@H]2CCCc4cccnc42)NC3)CC1 | 0.0169 µM | 8.13 µM | > 16.7 µM | 56.6% | 15.1% | > 20 µM | > 30 µM | 14.3 ×10⁻⁶ cm/s |  |  |  | 

More lines, in order of falling IC50 [1], values ahead:

IC50 [1] | IC50 [2] | IC50 [3] | remaining at 10 min [4] | remaining at 10 min [5] | IC50 [6] | EC50 [8] | Papp [11] | Papp [12] | SMILES | IC50 [7] | IC50 [9] | Ratio IC50 [10]
0.715 µM | 5.72 µM | > 33.3 µM | 81.6% | 85.6% | 1.78 µM | > 30 µM | 0.9 ×10⁻⁶ cm/s |  | c1cnc2c(c1)CCC[C@@H]2N(CC1CCCCC1)C[C@H]1Cc2c(cccc2N2CCNCC2)CN1 |  |  | 
0.0307 µM | 0.508 µM | 0.887 µM | 35.5% | 35.1% | 3.35 µM | > 30 µM |  | 36 ×10⁻⁶ cm/s | CN(C[C@H]1Cc2c(cccc2N2CCN(c3ncccn3)CC2)CN1)[C@H]1CCCc2cccnc21 |  |  | 
0.0179 µM | 2.52 µM | 1.98 µM | 27.4% | 46.1% | 3.16 µM | > 30 µM |  | 12.9 ×10⁻⁶ cm/s | CN(C[C@H]1Cc2c(cccc2N2CCN(c3ccccn3)CC2)CN1)[C@H]1CCCc2cccnc21 |  |  | 
0.00447 µM | 11 µM | 10.8 µM | 4.2% | 40.4% | 6.79 µM | > 30 µM |  | 8.2 ×10⁻⁶ cm/s | CN(C[C@H]1Cc2c(cccc2N2CCN(Cc3ccccn3)CC2)CN1)[C@H]1CCCc2cccnc21 |  |  | 
